Drawing on ChEMBL document CHEMBL1124035, “1-Amino-substituted 4-methyl-5H-pyrido[4,3-b]indoles (gamma-carbolines) as tricyclic analogues of ellipticines: a new class of antineoplastic agents” (1988), this text covers T/C, K aff and IC50 for three molecules.

In assay [1] the test system is Mus musculus. The experiment in a line: Antitumor activity against P388 leukemia in mice at a dose of 8 mg/kg administered intraperitoneally for 5 days. The assay is classed as functional. The following applies: route intraperitoneal. Put shortly:
(§1)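 CDF1 hybrid male or female mice, 10 per group, were inoculated ip on day 0 with 10^6 viable P388 leukemia cells. Drug in distilled water was given ip (0.1 mL/10 g body weight) daily on days 1-5, with vehicle, 5-fluorouracil and BD 84 controls given the same way. T/C = median survival of treated/controls × 100; T/C > 128% counted as significant.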

Assay [2] relates to Mus musculus. Nature of the assay: Antitumor activity against P388 leukemia in mice at a dose of 24 mg/kg administered intraperitoneally for 5 days. The format is functional. The following applies: route intraperitoneal. Put shortly:
as §1

The subject of assay [3] is Mus musculus. Nature of the assay: Antitumor activity against P388 leukemia in mice at a dose of 16 mg/kg administered intraperitoneally for 5 days. The assay is classed as functional. To be noted: route intraperitoneal. Put shortly:
(§2)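 CDF1 hybrid male or female mice, 10 per group, were inoculated ip with 10^6 viable P388 cells on day 0. Drugs in distilled water were given ip (0.1 mL/10 g body weight) daily D1-5. Vehicle, 5-fluorouracil and BD 84 were given the same way. T/C = median survival day of treated / controls × 100; T/C > 128% was significant; cures counted at D60.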

A further assay has as its system Calf thymus DNA. Nature of the assay: Apparent DNA affinity constant. To be noted: Bos taurus. The format is nucleic-acid assay. Put shortly: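 Apparent DNA affinity constant was measured by competition with ethidium bromide. Buffer was 20 mM Na2HPO4/NaH2PO4, 0.1 M NaCl, 1 mM EDTA, pH 7.4, with calf thymus DNA at 10 μg/mL. Values are given in 10^6 M⁻¹.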
Assay [4] deals with Mus musculus. The experiment in a line: Antitumor activity against P388 leukemia in mice at a dose of 1 mg/kg administered intraperitoneally for 5 days. The following applies: route intraperitoneal. The format is functional. Put shortly:
as §2

Assay [5] concerns Mus musculus. Nature of the assay: Antitumor activity against P388 leukemia in mice at a dose of 4 mg/kg administered intraperitoneally. The format is functional. To be noted: route intraperitoneal.
For assay [6], the system named is Mus musculus. Nature of the assay: Antitumor activity against P388 leukemia in mice at a dose of 2 mg/kg administered intraperitoneally for 5 days. The format is functional. To be noted: route intraperitoneal. Put shortly:
as §2

In assay [7] the test system is Mus musculus. Nature of the assay: Antitumor activity against P388 leukemia in mice at a dose of 0.5 mg/kg administered intraperitoneally for 5 days. To be noted: route intraperitoneal. The assay is classed as functional. Put shortly: as §2
A further assay concerns L1210. Nature of the assay: Ability to reduce the cell count to 50% in L1210 culture cells. The format is functional. To be noted: Mus musculus, read-out: ID50 (the source's name). Put shortly:
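L1210 cells in exponential growth in RPMI 1640 with 2 mM glutamine, penicillin/streptomycin and 10% FCS, 37 °C, 5% CO2. Drugs dissolved in distilled water were added to cells at 0.8 × 10^5 cells/mL for 48 h, then cells were counted. ID50 is the concentration halving cell proliferation versus controls, from regression of dose-response data; mean of two independent experiments.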

Assay [8] concerns Mus musculus. The experiment in a line: Antitumor activity against P388 leukemia in mice at a dose of 50 mg/kg administered intraperitoneally for 5 days; Non toxic at this dose. The assay is classed as functional. The following applies: route intraperitoneal. Put shortly: as §1
The test system of assay [9] is Mus musculus. The experiment in a line: Antitumor activity against P388 leukemia in mice at a dose of 10 mg/kg administered intraperitoneally for 5 days. The format is functional. The following applies: route intraperitoneal. Put shortly: as §2
Assay [10] has as its system Mus musculus. Nature of the assay: Antitumor activity against P388 leukemia in mice at a dose of 5 mg/kg administered intraperitoneally for 5 days. The assay is classed as functional. The following applies: route intraperitoneal. Put shortly:
as §1

Assay [11] has as its system Mus musculus. The experiment in a line: Antitumor activity against P388 leukemia in mice at a dose of 10 mg/kg administered intraperitoneally for 5 days; It is nontoxic at this dose. The format is functional. The following applies: route intraperitoneal. Put shortly: as §2
Assay [12] has as its system Mus musculus. Nature of the assay: Antitumor activity against P388 leukemia in mice at a dose of 2.5 mg/kg administered intraperitoneally for 5 days. The assay is classed as functional. The following applies: route intraperitoneal. Put shortly: as §2

What is called T/C is the result in the treated group divided by that in the control group, in per cent.

In the case of `CCN(CC)CCCNc1nccc2c(C)c3[nH]c4ccc(OC)cc4c3c(C)c12` [RETELLIPTINE], the T/C is recorded as 273% in the assay on Mus musculus [1]; 113% in the assay with Mus musculus [2]; 283% in the assay on Mus musculus [3]; 178% in the assay on Mus musculus [4]; 245% in the assay on Mus musculus [5]; 188% in the assay with Mus musculus [6]. This molecule returned a T/C with Mus musculus [7] of 171%. For the same molecule, in the assay on Calf thymus DNA, the K aff is 700000 M⁻¹. Further, in the assay with L1210, the IC50 worked out at 0.1 µM.

`Cc1c[nH]c(NCCNCCO)c2c3ccccc3nc1-2`: in the assay on Calf thymus DNA, the K aff stood at 50000 M⁻¹. In addition, the values for the T/C in the assay with Mus musculus [8] and with Mus musculus [9] were 100% and 109%, respectively. In addition, in the assay on L1210, the IC50 worked out at 1.14 µM.

Regarding `CN(C)CCCNc1[nH]ccc2nc3ccc(O)cc3c1-2`, in the assay with Calf thymus DNA, the K aff came out at 70000 M⁻¹. Besides, the T/C with Mus musculus [10] was found to be 102%; in the assay with Mus musculus [11], 115%; with Mus musculus [12], 111%. The IC50 with L1210 was 11.2 µM.
